Experimental data reported in ChEMBL document CHEMBL5712084, “Interactome Rewiring Following Pharmacological Targeting of BET Bromodomains” (Mol Cell, 2019).
Activity calls are given as the source filed them. The calls are words filed in the database; no cut-off is given here.

Columns and labels:
[1] = molecular target: Bromodomain-containing protein 3 (Homo sapiens) (UniProt Q15059); assay: Inhibition of BRD3 in human U2OS cells assessed as induction of assembly of GFP-tagged BRD3 constructs in to dense foci at 500 nM measured within 20 seconds by live cell imaging; type: cell-based; conditions: time 20.0 sec
Sequence of Bromodomain-containing protein 3 (Homo sapiens) (Q15059 2-726 limits assumed): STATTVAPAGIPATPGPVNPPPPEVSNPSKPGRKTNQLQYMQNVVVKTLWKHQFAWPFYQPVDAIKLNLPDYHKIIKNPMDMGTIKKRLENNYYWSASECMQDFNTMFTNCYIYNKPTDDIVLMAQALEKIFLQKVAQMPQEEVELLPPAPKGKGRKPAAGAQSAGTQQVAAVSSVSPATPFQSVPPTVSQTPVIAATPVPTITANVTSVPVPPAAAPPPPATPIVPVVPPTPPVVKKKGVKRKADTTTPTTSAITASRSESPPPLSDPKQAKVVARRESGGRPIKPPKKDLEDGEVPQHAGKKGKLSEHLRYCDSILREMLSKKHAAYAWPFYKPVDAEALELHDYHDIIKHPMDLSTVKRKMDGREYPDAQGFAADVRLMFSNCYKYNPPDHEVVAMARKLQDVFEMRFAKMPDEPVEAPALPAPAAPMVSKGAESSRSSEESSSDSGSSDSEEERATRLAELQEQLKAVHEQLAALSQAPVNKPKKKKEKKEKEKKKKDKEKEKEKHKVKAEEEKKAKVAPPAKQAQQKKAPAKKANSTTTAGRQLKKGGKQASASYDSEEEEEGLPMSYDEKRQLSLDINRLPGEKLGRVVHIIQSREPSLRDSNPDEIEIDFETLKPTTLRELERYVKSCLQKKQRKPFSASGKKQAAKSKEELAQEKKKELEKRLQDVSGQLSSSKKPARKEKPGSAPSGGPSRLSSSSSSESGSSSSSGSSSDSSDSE
How it was run: (§1)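 Flp-In T-REx U-2 OS cells were grown in DMEM with GlutaMAX and 10% heat-inactivated FBS plus penicillin-streptomycin at 37°C and 10% CO2. eGFP-tagged constructs were expressed from a tetracycline-inducible pcDNA5-FRT-TO vector. Nuclear and nucleolar localisation and foci were followed by live-cell imaging.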

[2] = molecular target: Bromodomain-containing protein 3 (Homo sapiens) (UniProt Q15059); assay: Inhibition of BRD3 in human U2OS cells assessed as induction of assembly of GFP-tagged BRD3 constructs in to dense foci at 500 nM measured 12 hrs after drug washout by live cell imaging; type: cell-based; how it was run: as §1
[3] = tested on: U2OS; assay: Effect on localization of the nucleolar proteins (PARP1, POLR1E, and TCOF1) in human U2OS cells at 500 nM; type: functional, cell-based; how it was run: as §1
[4] = tested on: Bromodomain-containing protein 1 (Homo sapiens), O95696 [UNDEFINED MUTATION]; assay: Inhibition of BRD1 mutant bromodomain in human U2OS cells expressing BD1 mutant assessed as diffuse nuclear localization of BD1 mutant in asynchronously growing cells at 500 nM by live cell imaging; type: cell-based; how it was run: as §1
Sequence of Bromodomain-containing protein 1 (Homo sapiens), O95696 [UNDEFINED MUTATION] (O95696 whole entry, looked up, change not shown): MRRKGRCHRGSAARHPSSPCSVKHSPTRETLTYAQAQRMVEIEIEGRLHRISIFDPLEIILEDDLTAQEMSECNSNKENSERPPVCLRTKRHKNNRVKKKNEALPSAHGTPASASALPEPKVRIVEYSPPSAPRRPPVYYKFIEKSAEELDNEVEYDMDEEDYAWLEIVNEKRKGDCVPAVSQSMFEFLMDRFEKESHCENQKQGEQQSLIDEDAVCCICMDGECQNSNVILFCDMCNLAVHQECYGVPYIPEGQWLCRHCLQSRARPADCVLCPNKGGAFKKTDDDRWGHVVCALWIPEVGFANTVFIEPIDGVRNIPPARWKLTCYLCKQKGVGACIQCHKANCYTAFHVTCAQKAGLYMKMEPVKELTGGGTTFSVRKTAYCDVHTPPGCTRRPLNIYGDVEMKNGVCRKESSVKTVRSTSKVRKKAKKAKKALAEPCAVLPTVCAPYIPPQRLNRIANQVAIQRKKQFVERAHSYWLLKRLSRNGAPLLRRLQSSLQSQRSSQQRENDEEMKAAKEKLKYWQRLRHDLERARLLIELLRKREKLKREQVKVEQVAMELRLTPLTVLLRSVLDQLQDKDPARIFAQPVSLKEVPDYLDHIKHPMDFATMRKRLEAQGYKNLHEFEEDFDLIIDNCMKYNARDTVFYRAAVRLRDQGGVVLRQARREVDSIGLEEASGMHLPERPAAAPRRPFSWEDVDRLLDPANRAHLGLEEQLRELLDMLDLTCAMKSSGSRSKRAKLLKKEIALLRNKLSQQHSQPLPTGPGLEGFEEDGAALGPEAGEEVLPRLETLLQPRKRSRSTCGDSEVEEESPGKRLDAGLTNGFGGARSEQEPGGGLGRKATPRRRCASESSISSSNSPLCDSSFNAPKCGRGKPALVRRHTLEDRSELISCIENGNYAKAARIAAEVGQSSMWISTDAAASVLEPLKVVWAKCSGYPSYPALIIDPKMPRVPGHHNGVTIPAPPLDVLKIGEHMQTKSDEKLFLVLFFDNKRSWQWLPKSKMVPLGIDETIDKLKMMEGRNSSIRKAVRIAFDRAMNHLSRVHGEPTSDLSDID

[5] = tested on: Bromodomain-containing protein 3 (Homo sapiens), Q15059 [UNDEFINED MUTATION]; assay: Inhibition of BRD3 mutant bromodomain in human U2OS cells assessed as accumulation of BRD3 mutant in to foci at 500 nM by live cell imaging; type: cell-based; how it was run: as §1
Sequence of Bromodomain-containing protein 3 (Homo sapiens), Q15059 [UNDEFINED MUTATION] (Q15059 whole entry, looked up, change not shown): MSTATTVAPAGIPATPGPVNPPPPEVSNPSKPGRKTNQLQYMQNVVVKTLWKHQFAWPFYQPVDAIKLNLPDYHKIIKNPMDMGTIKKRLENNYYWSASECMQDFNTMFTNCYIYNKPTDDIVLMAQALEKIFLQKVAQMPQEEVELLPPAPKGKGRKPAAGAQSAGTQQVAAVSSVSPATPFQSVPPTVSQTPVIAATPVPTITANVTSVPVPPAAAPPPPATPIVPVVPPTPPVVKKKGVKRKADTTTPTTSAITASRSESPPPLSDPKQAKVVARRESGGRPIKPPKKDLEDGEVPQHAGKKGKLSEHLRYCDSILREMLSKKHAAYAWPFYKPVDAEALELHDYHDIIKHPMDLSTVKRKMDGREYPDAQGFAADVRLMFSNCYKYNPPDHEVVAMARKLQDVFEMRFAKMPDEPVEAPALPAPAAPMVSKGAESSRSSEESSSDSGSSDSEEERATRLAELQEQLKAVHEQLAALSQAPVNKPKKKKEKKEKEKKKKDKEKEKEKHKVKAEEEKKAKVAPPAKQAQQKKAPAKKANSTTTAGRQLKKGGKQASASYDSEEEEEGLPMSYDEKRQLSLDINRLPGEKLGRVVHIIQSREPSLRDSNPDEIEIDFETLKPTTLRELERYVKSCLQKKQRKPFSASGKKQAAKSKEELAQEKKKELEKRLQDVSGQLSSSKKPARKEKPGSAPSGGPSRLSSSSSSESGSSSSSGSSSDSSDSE

[6] = tested on: Bromodomain-containing protein 3 (Homo sapiens), Q15059 [UNDEFINED MUTATION]; assay: Inhibition of BRD3 mutant bromodomain in human U2OS cells assessed as accumulation of BRD3 mutant in nucleolus at 500 nM by live cell imaging; type: cell-based; how it was run: as §1
[7] = tested on: U2OS; assay: Inhibition of BRD1:2 mutant bromodomain in human U2OS cells assessed as foci formation of BRD2 mutant in to foci at 500 nM by live cell imaging; type: cell-based; how it was run: as §1
[8] = molecular target: Bromodomain-containing protein 3 (Homo sapiens) (UniProt Q15059); assay: Inhibition of BRD3 in human Flp-In-T-REx-293 cells assessed as increase in nucleolar protein partners (RNAPI, UBTF and TCOF1 ) at 500 nM incubated for 24 hrs by BioID assay; type: cell-based
How it was run: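 Stable Flp-In T-REx HEK293 lines carrying BirA*-FLAG-tagged baits were grown in hygromycin to 80% confluence. Expression was induced with 1 μg/mL tetracycline and cells were given 50 μM biotin for 24 h. Lysis was in RIPA, with streptavidin capture for 3 h at 4°C and on-bead trypsin digestion, then LC-MS/MS. BirA*-FLAG-GFP or -NLS cells served as controls. Two biological replicates were run.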

[9] = molecular target: Bromodomain-containing protein 3 (Homo sapiens) (UniProt Q15059); assay: Inhibition of BRD3 in human U2OS cells assessed as displacement of BRD3 from rDNA IGS region toward the transcribed regions at 500 nM; type: cell-based
[10] = molecular target: Bromodomain-containing protein 3 (Homo sapiens) (UniProt Q15059); assay: Inhibition of BRD3 in human U2OS cells assessed as increase in association with partner protein (TCOF1, UBTF, and RNAPI) at 500 nM; type: cell-based
[11] = molecular target: T1, Bromodomain and extra-terminal motif (BET) (Homo sapiens) (UniProt P25440+O60885+Q58F21+Q15059); conditions: Flp-In-T-REx-293, dose 500.0 nM, time 1.0 hrs
[12] = molecular target: T1, Bromodomain and extra-terminal motif (BET) (Homo sapiens); conditions: Flp-In-T-REx-293, dose 500.0 nM, time 10-240 min
[13] = molecular target: T1, Bromodomain and extra-terminal motif (BET) (Homo sapiens); conditions: Flp-In-T-REx-293, dose 500.0 nM, time 10-240 min; remark: listed apart in the source
[14] = molecular target: T1, Bromodomain and extra-terminal motif (BET) (Homo sapiens); conditions: Flp-In-T-REx-293, dose 500.0 nM, time 10-240 min; remark: listed apart in the source
[15] = molecular target: T1, Bromodomain and extra-terminal motif (BET) (Homo sapiens); conditions: Flp-In-T-REx-293, dose 500.0 nM, time 10-240 min; remark: listed apart in the source
[16] = molecular target: T1, Bromodomain and extra-terminal motif (BET) (Homo sapiens); conditions: Flp-In-T-REx-293, dose 500.0 nM, time 10-240 min; remark: listed apart in the source
[17] = molecular target: T1, Bromodomain and extra-terminal motif (BET) (Homo sapiens); conditions: Flp-In-T-REx-293, dose 500.0 nM, time 10-240 min; remark: listed apart in the source
[18] = molecular target: T1, Bromodomain and extra-terminal motif (BET) (Homo sapiens); conditions: Flp-In-T-REx-293, dose 500.0 nM, time 10-240 min; remark: listed apart in the source
[19] = molecular target: T1, Bromodomain and extra-terminal motif (BET) (Homo sapiens); conditions: Flp-In-T-REx-293, dose 500.0 nM, time 10-240 min; remark: listed apart in the source
[20] = molecular target: T1, Bromodomain and extra-terminal motif (BET) (Homo sapiens); conditions: Flp-In-T-REx-293, dose 500.0 nM
[21] = molecular target: T1, Bromodomain and extra-terminal motif (BET) (Homo sapiens); conditions: Flp-In-T-REx-293, dose 500.0 nM; remark: listed apart in the source
[22] = molecular target: BRD4/BRD9 (Homo sapiens) (UniProt O60885+Q9H8M2); conditions: HEK293, dose 5.0 nmol
Sequence of BRD4/BRD9 (Homo sapiens) (Q9H8M2 whole entry, looked up, other chains not shown): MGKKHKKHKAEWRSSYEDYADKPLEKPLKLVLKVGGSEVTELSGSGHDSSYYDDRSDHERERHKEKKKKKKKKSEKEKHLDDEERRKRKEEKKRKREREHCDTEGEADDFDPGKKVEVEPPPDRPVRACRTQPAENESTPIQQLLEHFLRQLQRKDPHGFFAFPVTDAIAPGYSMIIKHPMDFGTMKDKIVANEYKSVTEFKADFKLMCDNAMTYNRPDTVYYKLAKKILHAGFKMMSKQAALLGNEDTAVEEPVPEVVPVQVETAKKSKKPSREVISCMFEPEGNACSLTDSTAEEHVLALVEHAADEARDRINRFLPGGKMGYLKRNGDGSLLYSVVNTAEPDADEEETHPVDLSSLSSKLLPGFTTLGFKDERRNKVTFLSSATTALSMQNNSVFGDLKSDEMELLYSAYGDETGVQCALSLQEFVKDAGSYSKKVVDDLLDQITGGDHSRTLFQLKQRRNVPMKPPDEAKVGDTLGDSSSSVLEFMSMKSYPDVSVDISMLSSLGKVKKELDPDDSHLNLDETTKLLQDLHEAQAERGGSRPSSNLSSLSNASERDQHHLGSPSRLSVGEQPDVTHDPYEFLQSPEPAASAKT

[23] = molecular target: Bromodomain-containing protein 2 (Homo sapiens) (UniProt P25440); conditions: U2OS, dose 500.0 nM, time 20.0 sec
Sequence of Bromodomain-containing protein 2 (Homo sapiens) (P25440 whole entry, looked up): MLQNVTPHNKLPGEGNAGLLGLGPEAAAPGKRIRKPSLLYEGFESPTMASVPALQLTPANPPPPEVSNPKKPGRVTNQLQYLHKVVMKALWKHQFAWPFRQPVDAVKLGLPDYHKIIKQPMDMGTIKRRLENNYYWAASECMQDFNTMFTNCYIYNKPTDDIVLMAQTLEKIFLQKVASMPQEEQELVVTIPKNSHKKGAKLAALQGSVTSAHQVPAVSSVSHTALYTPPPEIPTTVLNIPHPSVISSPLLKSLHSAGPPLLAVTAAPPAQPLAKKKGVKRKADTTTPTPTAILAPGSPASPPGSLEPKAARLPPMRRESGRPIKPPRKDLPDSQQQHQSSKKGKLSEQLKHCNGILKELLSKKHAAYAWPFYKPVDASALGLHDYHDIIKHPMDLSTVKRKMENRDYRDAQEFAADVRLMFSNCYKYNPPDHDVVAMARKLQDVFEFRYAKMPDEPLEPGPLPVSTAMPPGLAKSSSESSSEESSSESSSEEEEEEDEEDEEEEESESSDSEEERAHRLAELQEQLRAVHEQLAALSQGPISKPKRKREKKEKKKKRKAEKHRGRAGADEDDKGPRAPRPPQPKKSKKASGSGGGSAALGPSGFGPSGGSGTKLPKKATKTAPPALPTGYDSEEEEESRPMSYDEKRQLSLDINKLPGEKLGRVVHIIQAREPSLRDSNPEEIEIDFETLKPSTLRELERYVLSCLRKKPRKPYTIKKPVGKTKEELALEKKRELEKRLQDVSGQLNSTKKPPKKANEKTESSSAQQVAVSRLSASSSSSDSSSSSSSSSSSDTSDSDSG

[24] = molecular target: Bromodomain-containing protein 2 (Homo sapiens) (UniProt P25440); conditions: U2OS, dose 500.0 nM, time 12.0 hrs
[25] = tested on: Bromodomain-containing protein 2 (Homo sapiens), P25440 [UNDEFINED MUTATION]; conditions: U2OS, dose 500.0 nM
Sequence of Bromodomain-containing protein 2 (Homo sapiens), P25440 [UNDEFINED MUTATION] (P25440 whole entry, looked up, change not shown): as the sequence (P25440 whole entry, looked up) above

[26] = tested on: Bromodomain-containing protein 2 (Homo sapiens), P25440 [UNDEFINED MUTATION]; conditions: Flp-In-T-REx-293, dose 500.0 nM, time 24.0 hrs

Which inhibition [1] does the source give for `Cc1sc2c(c1C)C(c1ccc(Cl)cc1)=N[C@@H](CC(=O)OC(C)(C)C)c1nnc(C)n1-2` here?
The inhibition was “Active”.

What about the inhibition [2] of the same molecule?
The inhibition was “Active”.

And the Activity [3]?
The Activity was “inactive”.

What about the inhibition [4] of the same molecule?
The inhibition was “inactive”.

And the inhibition [5]?
Its inhibition is “Active”.

What about the inhibition [6] of the same molecule?
Its inhibition is “Active”.

And the inhibition [7]?
Its inhibition is “inactive”.

And the inhibition [8]?
The inhibition was “Active”.

What about the inhibition [9] of the same molecule?
The inhibition was “Active”.

And the inhibition [10]?
The inhibition was “Active”.

And the inhibition [11]?
The inhibition was “Active”.

What about the inhibition [12] of the same molecule?
The inhibition was “Active”.

And the inhibition [13]?
The inhibition was “Active”.

And the inhibition [14]?
Its inhibition is “Active”.

And the log2FC [15]?
The log2FC was 2.

And the log2FC [16]?
Its log2FC is > 2.

What about the log2FC [17] of the same molecule?
Its log2FC is > 2.

What about the inhibition [18] of the same molecule?
The inhibition was “Active”.

And the inhibition [19]?
Its inhibition is “Active”.

What about the inhibition [20] of the same molecule?
The inhibition was “Active”.

And the inhibition [21]?
The inhibition was “Active”.

And the inhibition [22]?
The inhibition was “inactive”.

What about the inhibition [23] of the same molecule?
Its inhibition is “Active”.

What about the inhibition [24] of the same molecule?
Its inhibition is “Active”.

And the inhibition [25]?
Its inhibition is “inactive”.

What about the inhibition [26] of the same molecule?
The inhibition was “inactive”.
